Test results taken from ChEMBL document CHEMBL3271971, “Antineoplastic and biochemical properties of arylsulfonylhydrazones of 2-formylpyridine N-oxide” (J Med Chem, 1976).

Columns and labels:
Ehrlich [1] = experiment: Antineoplastic activity against mouse EAC cells allografted in CD-1 mouse assessed as average survival at 60 mg/kg administered qd for 6 days (reference value: 14.4 +/- 1.2 days); format: functional
Summary of the method: (§1)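 Ascitic tumours were transplanted from an appropriate donor mouse carrying a 7-day tumour growth. Drug was given at 10–60 mg/kg/day for six consecutive days. Sensitivity was judged by prolongation of survival time relative to untreated tumour-bearing controls. Mice were weighed throughout, and percentage weight change from onset to end of therapy indicated toxicity.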

Mus musculus [2] = experiment: Toxicity in BDF1 mouse allografted with mouse L1210 cells assessed as change in body weight at 40 mg/kg administered qd for 6 days (reference value: 13.6%); format: organism-based; design: dose 40 mg/kg; conditions: in vivo, 144 h
Summary of the method: (§2)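 Ascitic tumors were transplanted from a donor mouse bearing a 7-day tumor. Daily doses were given for six consecutive days. Percentage body-weight change from onset to termination of therapy served as the index of drug toxicity.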

Ehrlich [3] = experiment: Antineoplastic activity against mouse EAC cells allografted in CD-1 mouse assessed as mouse survival at 20 mg/kg administered qd for 6 days measured for 50 days relative to control; format: functional; summary of the method: as §1
[4] = Antineoplastic activity against mouse Hepa129 cells allografted in C3H mouse assessed as average survival at 40 mg/kg administered qd for 6 days (reference value: 18 +/- 0.6 days); format: functional; summary of the method: as §1
[5] = Antineoplastic activity against mouse S180A cells allografted in CD-1 mouse assessed as average survival at maximum effective dose administered qd for 6 days relative to control; format: functional
Summary of the method: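 Sarcoma 180 ascites cells were transplanted from a donor mouse bearing a 7-day tumour. Each agent was tested at 10–60 mg/kg/day, once daily for six consecutive days, starting 24 h after transplantation, in groups of 5–10 mice. Pooled untreated controls totalled 40 mice. Mice surviving beyond 50 days were counted as 50-day survivors, and body-weight change over therapy served as the toxicity index.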

L1210 = experiment: Antineoplastic activity against mouse L1210 cells allografted in BDF1 mouse assessed as average survival at 60 mg/kg administered qd for 6 days (reference value: 8.2 +/- 0.4 days); format: functional; summary of the method: as §1
Mus musculus [6] = experiment: Effect on protein synthesis in tumor of CD-1 mouse allografted with mouse S180A cells assessed as [14C]-leucine incorporation at 80 mg/kg, ip pretreated for 6 hrs followed by radiotracer-addition measured after 1 hr relative to control; format: functional; conditions: route intraperitoneal
Summary of the method: (§3)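 Mice bearing 6-day Sarcoma 180 ascites implants received a single ip dose of 80 mg/kg. At the stated pretreatment time they were given ip tracer: 200 μg thymidine-3H, 200 μg uridine-3H or 125 μg DL-leucine-14C. After 1 h of incorporation, specific radioactivity of DNA, RNA or protein was read as % of control incorporation.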

[7] = Antineoplastic activity against mouse S180A cells allografted in CD-1 mouse assessed as mouse survival at 20 mg/kg administered qd for 6 days measured for 50 days relative to control; format: functional; summary of the method: as §1
Ehrlich [8] = experiment: Antineoplastic activity against mouse EAC cells allografted in CD-1 mouse assessed as mouse survival at 40 mg/kg administered qd for 6 days measured for 50 days relative to control; format: functional; summary of the method: as §1
[9] = Antineoplastic activity against mouse Hepa129 cells allografted in C3H mouse assessed as average survival at 60 mg/kg administered qd for 6 days (reference value: 18 +/- 0.6 days); format: functional; summary of the method: as §1
Mus musculus [10] = experiment: Effect on DNA synthesis in tumor of CD-1 mouse allografted with mouse S180A cells assessed as [3H]-thymidine incorporation at 40 mg/kg, ip pretreated for 1 hr followed by radiotracer-addition measured after 1 hr relative to control; format: functional; conditions: route intraperitoneal
Summary of the method: (§4)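 Sarcoma 180 ascites cells implanted 6 days earlier. Mice received a single ip dose of 10–80 mg/kg, then 1 h later an ip tracer: 200 μg thymidine-3H, 200 μg uridine-3H or 125 μg DL-leucine-14C. Tracer was incorporated for 1 h. Specific activity of tumor-cell DNA, RNA or protein is expressed as % of untreated controls. Values are means of 4-16 mice, each analyzed separately.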

Mus musculus [11] = experiment: Toxicity in C3H mouse allografted with mouse Hepa129 cells assessed as change in body weight at 60 mg/kg administered qd for 6 days (reference value: 13.5%); format: organism-based; design: dose 60 mg/kg; conditions: in vivo, 144 h; summary of the method: as §2
Mus musculus [12] = experiment: Toxicity in CD-1 mouse allografted with mouse EAC cells assessed as change in body weight at 20 mg/kg administered qd for 6 days (reference value: 26.8%); format: organism-based, Ehrlich; design: dose 20 mg/kg; conditions: in vivo, 144 h; summary of the method: as §2
Mus musculus [13] = experiment: Toxicity in CD-1 mouse allografted with mouse S180A cells assessed as change in body weight at 40 mg/kg administered qd for 6 days (reference value: 23.2%); format: organism-based; design: dose 40 mg/kg; conditions: in vivo, 144 h
[14] = Antineoplastic activity against mouse Hepa129 cells allografted in C3H mouse assessed as mouse survival at 60 mg/kg administered qd for 6 days measured for 50 days relative to control; format: functional; summary of the method: as §1
Ehrlich [15] = experiment: Antineoplastic activity against mouse EAC cells allografted in CD-1 mouse assessed as mouse survival at 60 mg/kg administered qd for 6 days measured for 50 days relative to control; format: functional; summary of the method: as §1
Mus musculus [16] = experiment: Toxicity in BDF1 mouse allografted with mouse L1210 cells assessed as change in body weight at 60 mg/kg administered qd for 6 days (reference value: 13.6%); format: organism-based; design: dose 60 mg/kg; conditions: in vivo, 144 h; summary of the method: as §2
Mus musculus [17] = experiment: Effect on protein synthesis in tumor of CD-1 mouse allografted with mouse S180A cells assessed as [14C]-leucine incorporation at 80 mg/kg, ip pretreated for 1 hr followed by radiotracer-addition measured after 1 hr relative to control; format: functional; conditions: route intraperitoneal; summary of the method: as §4
Mus musculus [18] = experiment: Toxicity in CD-1 mouse allografted with mouse S180A cells assessed as change in body weight at 20 mg/kg administered qd for 6 days (reference value: 23.2%); format: organism-based; design: dose 20 mg/kg; conditions: in vivo, 144 h
Mus musculus [19] = experiment: Toxicity in CD-1 mouse allografted with mouse S180A cells assessed as change in body weight at maximum effective dose administered qd for 6 days (reference value: 23.2%); format: organism-based; conditions: 144 h
Mus musculus [20] = experiment: Effect on protein synthesis in tumor of CD-1 mouse allografted with mouse S180A cells assessed as [14C]-leucine incorporation at 80 mg/kg, ip pretreated for 3 hrs followed by radiotracer-addition measured after 1 hr relative to control; format: functional; conditions: route intraperitoneal; summary of the method: as §3
Mus musculus [21] = experiment: Effect on DNA synthesis in tumor of CD-1 mouse allografted with mouse S180A cells assessed as [3H]-thymidine incorporation at 20 mg/kg, ip pretreated for 1 hr followed by radiotracer-addition measured after 1 hr relative to control; format: functional; conditions: route intraperitoneal; summary of the method: as §4
[22] = Antineoplastic activity against mouse Hepa129 cells allografted in C3H mouse assessed as average survival at 20 mg/kg administered qd for 6 days (reference value: 18 +/- 0.6 days); format: functional; summary of the method: as §1
Mus musculus [23] = experiment: Effect on DNA synthesis in tumor of CD-1 mouse allografted with mouse S180A cells assessed as [3H]-thymidine incorporation at 80 mg/kg, ip pretreated for 1 hr followed by radiotracer-addition measured after 1 hr relative to control; format: functional; conditions: route intraperitoneal; summary of the method: as §4
[24] = Antineoplastic activity against 1-formylisoquinoline thiosemicarbazone-resistant mouse S180A cells allografted in CD-1 mouse assessed as average survival at 60 mg/kg administered qd for 6 days (reference value: 14.4 +/- 0.9 days); format: functional; summary of the method: as §1
Mus musculus [25] = experiment: Effect on DNA synthesis in tumor of CD-1 mouse allografted with mouse S180A cells assessed as [3H]-thymidine incorporation at 80 mg/kg, ip pretreated for 6 hrs followed by radiotracer-addition measured after 1 hr relative to control; format: functional; conditions: route intraperitoneal; summary of the method: as §3

For Cc1ccc(S(=O)(=O)N/N=C/c2cccc[n+]2[O-])cc1, the Survival (Ehrlich [1]) was 40.8 days, the Activity (Mus musculus [2]) was 2.8% and the survival at 20 mg/kg (Ehrlich [3]) was 10%. For the same molecule, the Survival [4] was 24.8 days, the T/C [5] was 307% and the Survival (L1210) was 11.8 days. The Activity (Mus musculus [6]) was 89%, the survival at 20 mg/kg [7] was 10% and the survival at 40 mg/kg (Ehrlich [8]) was 50%. The Survival [9] was 29.4 days, the Activity (Mus musculus [10]) was 67% and the Activity (Mus musculus [11]) was -1.6%. For the same molecule, the Activity (Mus musculus [12]) was 2.4%, the Activity (Mus musculus [13]) was -3.1% and the survival at 60 mg/kg [14] was 20%. For the same molecule, the survival at 60 mg/kg (Ehrlich [15]) was 40%, the Activity (Mus musculus [16]) was -5.8% and the Activity (Mus musculus [17]) was 73%. For the same molecule, the Activity (Mus musculus [18]) was 21.6%, the Activity (Mus musculus [19]) was -8% and the Activity (Mus musculus [20]) was 70%. For the same molecule, the Activity (Mus musculus [21]) was 71%, the Survival [22] was 22.2 days and the Activity (Mus musculus [23]) was 59%. For the same molecule, the Survival [24] was 24.4 days and the Activity (Mus musculus [25]) was 63%.
